According to ChEMBL document CHEMBL5104110, “Identification of 2-arylquinazolines with alkyl-polyamine motifs as potent antileishmanial agents: synthesis and biological evaluation studies” (RSC Med Chem, 2022):
Values after ≈ are worked out from the molar mass of the structure shown. Active and inactive are the calls of the source. The calls are words filed in the database; no cut-off is given here.

What was measured:
[1] = system: Leishmania donovani; test: Antileishmanial activity against amastigote stage of Leishmania donovani MHOM/SD/62/IS-CL2D assessed as inhibition of parasite growth incubated for 3 days by CellTiter 96 Aqueous Non-Radioactive Cell Proliferation Assay; assay type: functional, organism-based; conditions: 72 h
[2] = system: Leishmania donovani; test: Antileishmanial activity against log phase of wild type Leishmania donovani MHOM/80/IN/Dd8 promastigotes assessed as inhibition of cell growth incubated for 48 hrs by MTT assay; assay type: functional, organism-based; conditions: MHOM/80/IN/Dd8, 48 h
Procedure, shortened: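 L. donovani Dd8 promastigotes grown at 24 °C, pH 7.2, in HEPES-modified RPMI-1640 with 10% heat-inactivated FBS and antibiotics. 2 × 10^5 log-phase cells were exposed to 10–100 µM compound (10 mM DMSO stocks diluted in medium) for 48 h at 24 °C. MTT (400 µg/mL final) was added for 4 h at 37 °C, formazan dissolved in DMSO, and A540 read. IC50 was taken against untreated cells; mean ± SD of three independent experiments.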

[3] = Selectivity index, ratio of IC50 for cytotoxicity against PMA-differentiated THP-1 macrophages to IC50 for antileishmanial activity against log phase of wild type Leishmania donovani MHOM/80/IN/Dd8 promastigotes; assay type: toxicity; conditions: human; read-out: Ratio IC50
[4] = Cytotoxicity against human PMA-differentiated THP-1 macrophages assessed as inhibition of cell growth by MTT assay; assay type: toxicity, cell-based, Macrophage
Procedure, shortened: (§1)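 About 2 × 10^5 THP-1 monocytes were differentiated with 20 ng/mL PMA for 48 h at 37 °C, and non-adherent cells were washed off with serum-free medium. Adherent macrophages were exposed to 10, 20, 50 and 100 µM compound for 48 h at 37 °C in 5% CO2. Viability was read by MTT.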

[5] = system: Leishmania donovani; test: Induction of ROS generation in wild type Leishmania donovani MHOM/80/IN/Dd8 promastigotes incubated for 24 hrs by MitoSOX red dye based fluorescence spectrophotometric analysis; assay type: functional, organism-based
Procedure, shortened: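 Promastigotes were grown at 24 °C in HEPES-modified RPMI-1640 with 10% heat-inactivated FBS, pH 7.2. About 1 × 10^6 parasites/ml were exposed to ~5 µM or ~10 µM test compound. Controls were untreated cells, antimycin A (10 µM) and 0.2% DMSO vehicle. Cells were washed twice in HBSS and stained with 5 µM MitoSOX red for 20 min at 25 °C. Fluorescence was read at ex 510/em 580 nm.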

[6] = system: Macrophage; test: Cytotoxicity against human PMA-differentiated THP-1 macrophages assessed as inhibition of cell growth measured upto 100 uM by MTT assay; assay type: toxicity, cell-based; procedure, shortened: as §1
[7] = system: Leishmania donovani; test: Induction of ROS generation in wild type Leishmania donovani MHOM/80/IN/Dd8 promastigotes at 5 to 10 uM incubated for 48 hrs by MitoSOX red dye based fluorescence spectrophotometric analysis; assay type: functional, organism-based; conditions: dose 5-10 µM
Procedure, shortened: (§2)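 Promastigotes at about 1 × 10^6/mL were treated at ~5 or ~10 µM for 3, 6, 24 and 48 h, with 0.2% DMSO as vehicle and antimycin A (10 µM) as positive control. Cells were washed twice in HBSS and stained with 5 µM MitoSOX red for 20 min at 25 °C. Fluorescence was read at 510/580 nm ex/em.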

[8] = system: Leishmania donovani; test: Induction of ROS generation in wild type Leishmania donovani MHOM/80/IN/Dd8 promastigotes at 10 uM incubated for 24 hrs by MitoSOX red dye based fluorescence spectrophotometric analysis; assay type: functional; procedure, shortened: as §2
[9] = system: Leishmania donovani; test: Induction of ROS generation in wild type Leishmania donovani MHOM/80/IN/Dd8 promastigotes at 5 uM incubated for 24 hrs by MitoSOX red dye based fluorescence spectrophotometric analysis relative to control; assay type: functional; procedure, shortened: as §2
[10] = system: Leishmania donovani; test: Antileishmanial activity against Leishmania donovani assessed as inhibition of parasite growth incubated for 2 hrs by y [3H]thymidine incorporation assay; assay type: functional, organism-based
[11] = system: Leishmania mexicana; test: Antileishmanial activity against Leishmania mexicana assessed as inhibition of parasite growth; assay type: functional, organism-based
[12] = system: Leishmania braziliensis; test: Antileishmanial activity against Leishmania braziliensis assessed as inhibition of parasite growth; assay type: functional, organism-based
[13] = system: Leishmania amazonensis; test: Antileishmanial activity against Leishmania amazonensis assessed as inhibition of parasite growth; assay type: functional, organism-based

SMILES	IC50 [2] [µM]	selectivity ratio [3]	IC50 [4] [µM]	further results
O=C1c2cc(I)ccc2-n2c1nc1ncccc1c2=O				IC50 [1]: 0.016 µg/mL (≈ 0.0427 µM)
NCCNc1nc(-c2ccc(F)cc2)nc2ccccc12	25	2.56	64	
COc1ccc(-c2nc(NCCCN3CCN(C)CC3)c3ccccc3n2)cc1	6.3	7.28	53	
CN(C)CCCNc1nc(-c2ccccc2)nc2ccccc12	9	> 11.1	> 100	
COc1cc(-c2nc(NCCN(C)C)c3ccccc3n2)cc(OC)c1OC	6.5	7.69	50	
CN(C)CCCNc1nc(-c2ccc(F)cc2)nc2ccccc12	13	4.84	63	
CCCCCC[C@H]1C(=O)O[C@H](C)[C@H](NC(=O)c2cccc(NC=O)c2O)C(=O)O[C@@H](C)[C@@H]1OC(=O)CC(C)C				Activity [5]: Active
NCCCCNc1nc(-c2ccc(Cl)cc2)nc2ccccc12	12	1.08	13	
NCCCCNc1nc(-c2ccc(F)cc2)nc2ccccc12	32.5	1.96	64	
COc1ccc(-c2nc(NCCCN3CCOCC3)c3ccccc3n2)cc1O	19	1.76	33.5	
CCCCCCCCCCCCCCCCOP(=O)([O-])OCC[N+](C)(C)C [MILTEFOSINE]	10.5	3.42	36	
COc1cc(-c2nc(NCCCN3CCOCC3)c3ccccc3n2)cc(OC)c1OC				Activity [6]: Toxic
CN(C)CCNc1nc(-c2ccc(O)cc2)nc2ccccc12	5.5	9.27	51	
CN(C)CCCNc1nc(-c2ccc(Cl)cc2)nc2ccccc12	6.5	9.53	62	
COc1cc(-c2nc(NCCCN3CCN(C)CC3)c3ccccc3n2)cc(OC)c1OC	90	0.6	54	
COc1ccc(-c2nc(NCCCN(C)C)c3ccccc3n2)cc1	5	13.5	67.5	Activity [7]: Active; Activity [8]: 119%; Activity [9]: 63%
CN(C)CCCNc1nc(-c2ccc(O)cc2)nc2ccccc12	6.5	10	65	
C=CC(C)(C)c1cc(/C=C/C(=O)c2ccc(O)cc2)c(OC)cc1O [LICOAGROCHACONE A]				IC50 [10]: 4 µg/mL (≈ 11.8 µM)
CN1CCN(CCCNc2nc(-c3ccc(Cl)cc3)nc3ccccc23)CC1	28.5			
CN(C)CCNc1nc(-c2ccc(Cl)cc2)nc2ccccc12	7.5	8	60	
COc1ccc(-c2nc(NCCCN3CCOCC3)c3ccccc3n2)cc1	25	2.24	56	
NCCNc1nc(-c2ccc(Cl)cc2)nc2ccccc12	6.5	2.3	15	
COc1cccc(-c2nc(O)c3ccccc3n2)c1				EC50 [11]: 5.29 µM; EC50 [12]: 4.89 µM; EC50 [13]: 9.14 µM
CN1CCN(CCCNc2nc(-c3ccc(F)cc3)nc3ccccc23)CC1	8	5	40	
COc1ccc(-c2nc(NCCN(C)C)c3ccccc3n2)cc1	5	11	57	Activity [7]: Active; Activity [8]: 82%; Activity [9]: 50%
COc1ccc(-c2nc(NCCN(C)C)c3ccccc3n2)cc1O	6.5	3.46	22.5	
COc1cc(-c2nc(NCCCN(C)C)c3ccccc3n2)cc(OC)c1OC	29.5	2.06	61	
COc1cccc(-c2nc(NCCCN(C)C)c3ccccc3n2)c1	5.5	6.72	37	
Oc1ccc(-c2nc(NCCCN3CCOCC3)c3ccccc3n2)cc1	50	1.42	71	
